Assay results published in ChEMBL document CHEMBL1130403, “Synthesis and biological activity of novel nonnucleoside inhibitors of HIV-1 reverse transcriptase. 2-Aryl-substituted benzimidazoles” (J Med Chem, 1997).

Columns and labels:
[1] = target: Human immunodeficiency virus type 1 reverse transcriptase (Human immunodeficiency virus 1) (UniProt Q72547); assay: Inhibition of HIV-1 (wild type) reverse transcriptase at 10 uMol.; settings: 10 uM
Method in brief: (§1)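 Purified heterodimer RT (0.015 mg/mL) incubated with or without inhibitor (10 μM) in 25 mM Tris pH 8.0, 75 mM KCl, 8 mM MgCl₂, 2 mM DTT, 0.1 mg/mL BSA, CHAPS, 0.1 units poly(rC)-oligo(dG), 0.01 mM dGTP plus [α-³⁵S]-dGTP; 30 min, 37 °C. Nucleotide incorporation expressed relative to no-inhibitor control.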

[2] = tested on: CEM-SS; assay: In vitro 50% cellular protection of CEM-SS cells from HIV-1 induced cytopathicity.; assay type: functional, cell-based; settings: Homo sapiens
[3] = target: Human immunodeficiency virus type 1 reverse transcriptase (Human immunodeficiency virus 1, UniProt Q72547); assay: The quantity of compound required to reduce WT Reverse transcriptase activity by 50%
Method in brief: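 RNA-dependent DNA polymerase activity of purified heterodimer RT (0.015 mg/mL) at various inhibitor concentrations; 25 mM Tris pH 8.0, 75 mM KCl, 8 mM MgCl₂, 2 mM DTT, 0.1 mg/mL BSA, CHAPS, poly(rC)-oligo(dG) template-primer, 0.01 mM dGTP with [α-³⁵S]-dGTP tracer; 30 min at 37 °C; radiolabel incorporation read.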

[4] = target: Human immunodeficiency virus type 1 reverse transcriptase (Human immunodeficiency virus 1) (UniProt Q72547); assay: Compound is evaluated for the percentage of inhibition of HIV-1 WT Reverse transcriptase at 10 uM drug concentration
Method in brief: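 Purified heterodimer HIV-1 WT RT (0.015 mg/mL), RNA-dependent DNA polymerase assay; poly(rC)-oligo(dG) template-primer (0.1 units), 0.01 mM dGTP plus [α-³⁵S]-dGTP, in 25 mM Tris pH 8.0, 75 mM KCl, 8 mM MgCl₂, 2 mM DTT, 0.1 mg/mL BSA, CHAPS; 30 min, 37 °C. Nucleotide incorporation relative to no-inhibitor control gives % inhibition.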

[5] = target: Human immunodeficiency virus type 1 reverse transcriptase (Human immunodeficiency virus 1) (UniProt Q72547); assay: Compound is evaluated for the percent inhibition of HIV-1 WT Reverse transcriptase at 10 uM drug concentration; method in brief: as §1

Row | inhibition [1] [%] | EC50 [2] [µM] | Compound | further results
1 | 12 |  | Cc1cccc2c1nc(CO)n2Cc1c(F)cccc1F | 
2 | 71 | > 32 | Fc1cccc(F)c1-c1nc2ccccc2n1Cc1ccccc1 | IC50 [3]: 18600 nM
3 | 8 |  | O=C(c1c(F)cccc1F)n1c(-c2c(F)cccc2F)nc2ccccc21 | 
4 |  | 6.06 | Fc1cccc(F)c1Cn1c(-c2ccccc2)nc2ccccc21 | IC50 [3]: 16000 nM; inhibition [5]: 77%
5 | 92 | 0.44 | Cc1cccc2c1nc(-c1c(F)cccc1F)n2Cc1c(F)cccc1F | IC50 [3]: 200 nM
6 | 58 | 3.16 | Cc1cccc2c1nc(-c1c(F)cccc1F)n2Cc1c(Cl)cccc1Cl | 
7 | 22 |  | Cc1nc2ccccc2n1Cc1c(F)cccc1F | 
8 | 87 | 0.75 | Cc1cccc2c1nc(-c1c(F)cccc1F)n2Cc1ccccc1 | IC50 [3]: 1600 nM
9 | 70 | 3.5 | Cc1cccc2c1nc(-c1ccncc1)n2Cc1c(F)cccc1F | 
10 | 52 |  | O=S(=O)(c1ccccc1)n1c(-c2c(F)cccc2F)nc2ccccc21 | 
11 | 40 |  | Cc1cccc2c1ncn2Cc1c(F)cccc1F | 
12 | 53 |  | Cc1cccc2c1nc(C(C)C)n2Cc1c(F)cccc1F | 
13 | 35 | 31.6 | Cc1cccc2c1nc(-c1cccnc1)n2Cc1c(F)cccc1F | 
14 | 26 |  | Cc1cccc2c1nc(-c1ccc(C#N)cc1)n2Cc1c(F)cccc1F | 
15 | 7 |  | Fc1cccc(F)c1COCc1nc2ccccc2n1Cc1c(F)cccc1F | 
16 | 8 |  | Cc1cccc2c1nc(-c1ccc3ccccc3c1)n2Cc1c(F)cccc1F | 
17 | 2 |  | Cc1cccc2c1nc(-c1cccc3ccccc13)n2Cc1c(F)cccc1F | 
18 | 36 |  | Cc1cccc2c1nc(-c1c(F)cccc1F)n2Cc1c(F)c(F)c(F)c(F)c1F | 
19 | 71 |  | Cc1ccccc1-c1nc2ccccc2n1Cc1c(F)cccc1F | 
20 | 43 |  | Cc1cccc2c1nc(-c1c(F)cccc1F)n2Cc1cccnc1 | 
21 | 39 |  | Cc1cccc2c1nc(-c1c(F)cccc1F)n2S(=O)(=O)c1ccccc1 | 

Row | Compound | inhibition [1] [%] | EC50 [2] [µM] | further results
22 | Fc1cccc(F)c1Cn1c(-c2c(F)cccc2F)nc2ccccc21 | 93 | 1.7 | IC50 [3]: 110 nM
23 | Fc1cccc(F)c1C1SCc2nc3ccccc3n21 (centres undefined) [THIAZOLOBENZIMIDAZOLE] |  | 0.52 | inhibition [4]: 84%; IC50 [3]: 500 nM
24 | Cc1cccc2c1nc(C=O)n2Cc1c(F)cccc1F | 59 |  | 
